Our source for the IC50 and Zone of inhibition values is ChEMBL document CHEMBL1144277, “Acyl sulfonamide anti-proliferatives. Part 2: activity of heterocyclic sulfonamide derivatives” (Bioorg Med Chem Lett, 2005).

A short description of assay [1]: Inhibitory concentration against Vascular Endothelial Growth Factor dependent Human Umbilical Vascular Endothelial Cells (VEGF-HUVEC). Type of assay: functional. A digest of the protocol:
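Anti-proliferative IC50 measured in HUVEC whose growth depends on VEGF; reported values are means of at least three experiments.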

Assay [2] can be described thus: Zone of inhibition by the compound against Normal fibroblasts at dose of 200 ug/disk; Range 0-400. The assay is classed as functional. A digest of the protocol:
(§1)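 Soft-agar disk diffusion assay on L1210 leukemia cells or normal fibroblasts, with the agent applied on a disk at the stated µg per disk. The zone of inhibition is recorded in zone units (200 units = 6.5 mm), and a zero zone denotes no inhibition.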

Assay [3] has as its system HCT-116. Put plainly: Zone of inhibition by the compound against HCT116 human tumor cells at dose of 200 ug/disk. Type of assay: functional. A digest of the protocol: (§2)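 HCT116 colon carcinoma cells in a soft-agar disk diffusion assay, giving a qualitative measure of cytotoxicity. The test agent is applied on a disk at the stated µg per disk. The zone of inhibition is read in zone units (200 units = 6.5 mm), and a zero zone means no inhibition.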

The subject of assay [4] is L1210. Put plainly: Zone of inhibition by the compound against L1210 Cells at dose of 200 ug/disk; No inhibition. The assay is classed as functional, Mus musculus. In short, it runs like this:
as §1

Assay [5] is described as follows: Zone of inhibition by the compound against Normal fibroblasts at dose of 210 ug/disk; Range 0-270. The assay is classed as functional. A digest of the protocol:
as §1

The subject of assay [6] is L1210. Nature of the assay: Zone of inhibition by the compound against L1210 Cells at dose of 210 ug/disk; Range 200-270. The assay is classed as functional, Mus musculus. A digest of the protocol: as §1
Assay [7] deals with HCT-116. Put plainly: Zone of inhibition by the compound against HCT116 human tumor cells at dose of 210 ug/disk; Range 470-530. The assay is classed as functional. In short, it runs like this:
as §2

Assay [8] in a line: Zone of inhibition by the compound against Normal fibroblasts at dose of 190 ug/disk; Range 0-350. Type of assay: functional. In short, it runs like this: as §1
Assay [9] relates to L1210. Nature of the assay: Zone of inhibition by the compound against L1210 Cells at dose of 190 ug/disk; No inhibition. Type of assay: functional, Mus musculus. In short, it runs like this: as §1
In assay [10] the test system is HCT-116. Put plainly: Zone of inhibition by the compound against HCT116 human tumor cells at dose of 190 ug/disk. The assay is classed as functional. A digest of the protocol:
as §2

Assay [11] is described as follows: Zone of inhibition by the compound against Normal fibroblasts at dose of 210 ug/disk; Range 0-400. Type of assay: functional. In short, it runs like this:
as §1

The test system of assay [12] is HCT-116. Nature of the assay: Zone of inhibition by the compound against HCT116 human tumor cells at dose of 210 ug/disk. Type of assay: functional. In short, it runs like this:
as §2

Assay [13] relates to L1210. Nature of the assay: Zone of inhibition by the compound against L1210 Cells at dose of 210 ug/disk; No inhibition. Type of assay: functional, Mus musculus. A digest of the protocol:
as §1

Assay [14] has as its system L1210. Nature of the assay: Zone of inhibition by the compound against L1210 Cells at dose of 210 ug/disk; Range 0-60. Type of assay: functional, Mus musculus. In short, it runs like this:
as §1

The nature of assay [15]: Zone of inhibition by the compound against Normal fibroblasts at dose of 210 ug/disk; Range 0-330. Type of assay: functional. A digest of the protocol: as §1
The subject of assay [16] is HCT-116. Nature of the assay: Zone of inhibition by the compound against HCT116 human tumor cells at dose of 115 ug/disk. Type of assay: functional. A digest of the protocol:
as §2

Assay [17] relates to L1210. Put plainly: Zone of inhibition by the compound against L1210 Cells at dose of 200 ug/disk; Range 0-250. The assay is classed as functional, Mus musculus. In short, it runs like this:
as §1

A short description of assay [18]: Zone of inhibition by the compound against Normal fibroblasts at dose of 210 ug/disk; Range 0-370. The assay is classed as functional. A digest of the protocol:
as §1

Assay [19] deals with L1210. Put plainly: Zone of inhibition by the compound against L1210 Cells at dose of 210 ug/disk;. The assay is classed as functional, Mus musculus. In short, it runs like this: as §1

Consider `O=C(NS(=O)(=O)c1cc(Br)cs1)c1ccc(Cl)cc1Cl`, for which the IC50 – broadly, the concentration needed to halve the response being measured – in assay [1] amounted to 600 nM.

The compound `O=C(NS(=O)(=O)c1cc(Br)c(Br)s1)c1ccc(Cl)cc1Cl` registered an IC50 in assay [1] of 220 nM.

On to `O=C(NS(=O)(=O)c1ccc2c(c1)OCO2)c1ccc(Cl)cc1Cl`, for which the results for the Zone of inhibition (in [2]; in the assay with HCT-116 [3]; with L1210 [4]) were 400 zone of inhibition units, 610 zone of inhibition units and 0 zone of inhibition units, respectively. In [1], this compound yielded an IC50 of 480 nM.

In turn, `O=C(NS(=O)(=O)c1cccc2sccc12)c1ccc(Cl)cc1Cl` showed a half-inhibitory concentration (IC50) in assay [1] of 3300 nM.

For `O=C(NS(=O)(=O)c1ccc2ccccc2c1)c1ccc(Cl)cc1Cl`, the Zone of inhibition in assay [5] was 270 zone of inhibition units; with L1210 [6], 270 zone of inhibition units; in the assay with HCT-116 [7], 530 zone of inhibition units. Besides, the IC50 in [1] amounted to 800 nM.

Take `O=C(NS(=O)(=O)c1cc2ccccc2o1)c1ccc(Cl)cc1Cl`: in [1], half-maximal inhibition (IC50) required 970 nM. This lies in the sub-micromolar range.

`O=C(NS(=O)(=O)c1cccs1)c1ccc(Cl)cc1Cl`: the results for the Zone of inhibition (in assay [8]; in the assay with L1210 [9]; with HCT-116 [10]) were 350 zone of inhibition units, 0 zone of inhibition units and 490 zone of inhibition units, respectively. Further, the IC50 in assay [1] was 540 nM.

`O=C(NS(=O)(=O)c1ccc2cc[nH]c2c1)c1ccc(Cl)cc1Cl` had an IC50 in [1] of 1870 nM.

Compound `COc1ncc(S(=O)(=O)NC(=O)c2ccc(Cl)cc2Cl)s1` gave an IC50 in assay [1] of 540 nM.

Regarding `O=C(NS(=O)(=O)c1ccc2c(c1)CCO2)c1ccc(Cl)cc1Cl`, the results for the Zone of inhibition (in [11]; in the assay with HCT-116 [12]; in the assay on L1210 [13]) were 400 zone of inhibition units, 680 zone of inhibition units and 0 zone of inhibition units, respectively. Moreover, the IC50 in assay [1] worked out at 430 nM.

As for `COc1ccc(S(=O)(=O)NC(=O)c2ccc(Cl)cc2Cl)s1`, the concentration for half-maximal inhibition (IC50) in [1] turned out to be 680 nM. In other words, the sub-micromolar range.

`CN1CCc2ccc(S(=O)(=O)NC(=O)c3ccc(Cl)cc3Cl)cc21`: the Zone of inhibition is 60 zone of inhibition units in the assay on L1210 [14], 330 zone of inhibition units in assay [15] and 630 zone of inhibition units with HCT-116 [12]. This compound also came in with an IC50 in assay [1] of 1540 nM.

In the case of `N#Cc1ccc(S(=O)(=O)NC(=O)c2ccc(Cl)cc2Cl)s1`, inhibition in assay [1] was half-maximal at 3160 nM (IC50).

In assay [1], `O=C(NS(=O)(=O)c1cc(Cl)cs1)c1ccc(Cl)cc1Cl` yielded an IC50 of 390 nM. Compared with the last compound, the IC50 is about 8.1-fold lower.

Consider `O=C(NS(=O)(=O)c1ccc(Cl)c(Cl)c1)c1ccc(Cl)cc1Cl`, for which the Zone of inhibition with HCT-116 [3] is 560 zone of inhibition units.

On to `O=C(NS(=O)(=O)c1cccc2cc[nH]c12)c1ccc(Cl)cc1Cl`, for which the IC50 in assay [1] was found to be 3040 nM. In other words, the single-digit micromolar range.

`O=C(NS(=O)(=O)c1ccsc1)c1ccc(Cl)cc1Cl` gave an IC50 in [1] of 1270 nM.

Regarding `O=C(NS(=O)(=O)c1ccc2ccoc2c1)c1ccc(Cl)cc1Cl`, half-maximal inhibition in [1] (IC50) required 590 nM.

In the case of `O=C(NS(=O)(=O)c1cc(Cl)c(Br)s1)c1ccc(Cl)cc1Cl`, the IC50 in assay [1] was 760 nM.

`COC(=O)c1ccc(S(=O)(=O)NC(=O)c2ccc(Cl)cc2Cl)s1`: the IC50 in [1] is 1390 nM.

For the compound `CCc1ccc(S(=O)(=O)NC(=O)c2ccc(Cl)cc2Cl)s1`, the IC50 in assay [1] is 310 nM. This IC50 is about 4.5-fold lower than that of the compound before.

In assay [1], `Cc1ncc(S(=O)(=O)NC(=O)c2ccc(Cl)cc2Cl)s1` displayed an IC50 of 1180 nM.

On to `O=C(NS(=O)(=O)c1ccc(Cl)s1)c1ccc(Cl)cc1Cl`, for which the IC50 in assay [1] worked out at 360 nM.

In the case of `O=C(NS(=O)(=O)c1ccccc1)c1ccc(Cl)cc1Cl`, the Zone of inhibition in the assay with HCT-116 [16] was 700 zone of inhibition units.

With `CCc1nc(S(=O)(=O)NC(=O)c2ccc(Cl)cc2Cl)c[nH]1`, the IC50 in assay [1] is greater than 20000 nM.

Regarding `O=C(NS(=O)(=O)c1ccc(Cl)cc1)c1ccc(Cl)cc1Cl`, the Zone of inhibition in the assay with HCT-116 [3] was 660 zone of inhibition units.

With `Cc1ccc(S(=O)(=O)NC(=O)c2ccc(Cl)cc2Cl)s1`, the IC50 in assay [1] worked out at 600 nM. In other words, the sub-micromolar range.

In turn, `O=C(NS(=O)(=O)c1ccc2sccc2c1)c1ccc(Cl)cc1Cl` gave an IC50 in assay [1] of 620 nM.

Consider `O=C(NS(=O)(=O)c1ccc2c(c1)OCCO2)c1ccc(Cl)cc1Cl`, for which the results for the Zone of inhibition (in assay [2]; in the assay with L1210 [17]; in the assay with HCT-116 [3]) were 400 zone of inhibition units, 250 zone of inhibition units and 580 zone of inhibition units, respectively. In [1], the IC50 was found to be 400 nM.

Consider `O=C(NS(=O)(=O)c1ccc2ccsc2c1)c1ccc(Cl)cc1Cl`, for which the IC50 in assay [1] worked out at 640 nM.

In [1], `O=C(NS(=O)(=O)c1cccc2ccoc12)c1ccc(Cl)cc1Cl` displayed an IC50 of 5210 nM.

With `O=C(NS(=O)(=O)c1cc2ccccc2s1)c1ccc(Cl)cc1Cl`, the Zone of inhibition in assay [18] was 370 zone of inhibition units; with L1210 [19], 100 zone of inhibition units; in the assay with HCT-116 [12], 500 zone of inhibition units. This compound also had an IC50 in assay [1] of 960 nM.

Take `O=C(NS(=O)(=O)c1cnc(Cl)s1)c1ccc(Cl)cc1Cl`: the IC50 in [1] is 1090 nM.

In [1], `CCc1ncc(S(=O)(=O)NC(=O)c2ccc(Cl)cc2Cl)s1` showed an IC50 of 600 nM.

For `Cc1csc(S(=O)(=O)NC(=O)c2ccc(Cl)cc2Cl)c1`, the half-inhibitory concentration (IC50) in [1] is 700 nM.

In the case of `O=C(NS(=O)(=O)c1cccc2ccsc12)c1ccc(Cl)cc1Cl`, the 50% inhibitory concentration (IC50) in assay [1] was 4160 nM.
